Assay results reported in the array DNA melting data of Ke et al. (doi:10.1101/2024.01.08.574731).

Columns and labels:
[1] = folding enthalpy; higher = less favourable; fluorescence melt of hairpins on a sequencing array, two-state fit; conditions: sodium 0.088 M
Summary of the method: (§1)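 Hairpins were imaged by Cy3 fluorescence on a sequenced MiSeq flow cell with annealed Cy3 and quencher oligos, in 50 mM Na-HEPES pH 8.0, 25 mM NaCl, in 2.5 °C steps up to 60 °C. Bootstrapped two-state fits of normalised signals gave melting temperature and folding enthalpy. Four replicates were combined by inverse variance, and fitted temperatures were raised by 9.35 °C to match UV melts.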

[2] = melting temperature; fluorescence melt of hairpins on a sequencing array, two-state fit, raised by 9.35 °C to match UV melts; conditions: sodium 0.088 M
Summary of the method: as §1

Sequence	folding enthalpy [1] [kcal/mol]	Tm [2] [°C]
GCGGGAATCCGC ((((....))))	-27.9	68.3
GCGGGACCCGC ((((...))))	-24.5	55.9
GCGGGACGAAAGTCCGC (((.(((....))))))	-23.1	69.2
GCGGGAGCCGC ((((...))))	-9.67	54.9
GCGGGAGGAAACTTCCGC ((((.((....)).))))	-40.1	58.6
GCGGGCACGAAAGTGCGC (((..(((....))))))	-10.2	52.5
GCGGGCCCCGC ((((...))))	-22.2	62.2
GCGGGCGAAAGCCAACGC ((((((....)))..)))	-22.4	65.3
GCGGGCGAAAGCCACCGC ((((((....)))..)))	-17.4	59.2
GCGGGCGAAAGCCCACGC ((((((....)))..)))	-14	65.5
GCGGGCGAAAGCCCTCGC ((((((....)))..)))	-13.1	50
GCGGGCGAAAGCCTACGC ((((((....)))..)))	-18.8	61.5
GCGGGCGCCGC ((((...))))	-9.79	60.6
GCGGGCTCCCGC ((((....))))	-23.8	66
GCGGGCTGCCGC ((((....))))	-19.5	60.9
GCGGGGCGAAAGCCGTGC ((..(((....)))..))	-27.3	62.5
GCGGGGCGAAAGCCTGGC ((..(((....)))..))	-19.2	57.8
GCGGGGCGAAAGCGCGGC ((.(.((....)).).))	-27.6	62.5
GCGGGGCGAAAGCTACGC (((..((....))..)))	-27.3	68.6
GCGGGGCGAAAGCTCTGC ((.(.((....)).).))	-21.9	61.9
GCGGGGGCCCGC ((((....))))	-38.8	56
GCGGGGGGAAACCTCCGC ((((.((....)).))))	-40.9	66.7
GCGGGGTCCGC ((((...))))	-28.7	55.5
GCGGGTCCCGC ((((...))))	-28.1	56.4
GCGGGTGCCGC ((((...))))	-23.3	55.9

Sequence	folding enthalpy [1] [kcal/mol]	Tm [2] [°C]
GCGGGTGGAAACATCCGC ((((.((....)).))))	-43	64
GCGGGTTTCCGC ((((....))))	-28.2	59.2
GCGGTACCCGC ((((...))))	-18.7	63.3
GCGGTAGCCCGC ((((....))))	-12.3	62
GCGGTAGGAAACTATCGC (((.(((....))).)))	-37.9	53.7
GCGGTCAGCCGC ((((....))))	-27.7	57.4
GCGGTCGAAAGACATCGC ((((((....)))..)))	-20.7	49.1
GCGGTCGAAAGACGCGC ((((((....))).)))	-30.8	65.6
GCGGTCGAAAGACGGCGC ((((((....)))..)))	-31.3	63.9
GCGGTCGAAAGACGTCGC ((((((....)))..)))	-23.7	50.5
GCGGTCGAAAGACTCGC ((((((....))).)))	-29	54.6
GCGGTCGAAAGACTTCGC ((((((....)))..)))	-21.6	47.6
GCGGTCGGAAACGGCTGC ((.(.((....)).).))	-36.8	53.4
GCGGTCTCCCGC ((((....))))	-33.4	55.5
GCGGTGCCCGC ((((...))))	-19.3	55.5
GCGGTGCGAAAGCAATGC ((..(((....)))..))	-29.2	59
GCGGTGCGAAAGCCCAGC ((.(.((....)).).))	-21.6	54.2
GCGGTGCGAAAGCTCGGC ((.(.((....)).).))	-19.1	51
GCGGTGGCCCGC ((((....))))	-16.3	61
GCGGTGGCGAAAGCCCGC (((..(((....))))))	-23.3	66.9
GCGGTGGGAAACCGTCGC (((..((....))..)))	-14.3	55.5
GCGGTGGGCCGC ((((....))))	-13.9	65.8
GCGGTTCCGAAAGGACGC (((..(((....))))))	-25	51.7
GCGGTTCGCCGC ((((....))))	-23.3	64.5
